Assay results as given in ChEMBL document CHEMBL1944597, “Synthesis and evaluation of non-basic inhibitors of urokinase-type plasminogen activator (uPA)” (Bioorg Med Chem, 2012).

Key:
Prothrombin = Prothrombin (Homo sapiens, UniProt P00734); assay: Inhibition of human plasma thrombin using pyroGlu-Pro-Arg-p-NA.HCl as substrate preincubated for 15 mins prior substrate addition measured for 10 mins by spectrophotometry
Summary of the method: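 Human plasma thrombin (about 5 mU) in Tris pH 8.3 was given a 15-min 37 °C preincubation with inhibitor at 0–250 µM final, from DMSO stocks. […] Absorbance at 405 nm gave the initial rate over 0–0.25 AU in 10 min, at 37 °C, in duplicate. IC50 was taken as 50% activity loss.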

[1] = molecular target: T1, Urokinase-type plasminogen activator (Homo sapiens, UniProt P00749); assay: Competitive inhibition of human uPA using pyroGlu-Gly-Arg-p-NA.HCl as substrate preincubated for 15 mins prior substrate addition measured for 10 mins by spectrophotometry
Summary of the method: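 Human uPA (about 1 mU) in 50 mM Tris pH 8.8 at 37 °C. […] Initial rate taken over 0–0.25 absorbance units in 10 min. Duplicates; IC50 is the concentration giving 50% activity.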

[2] = molecular target: Tissue-type plasminogen activator (Homo sapiens, UniProt P00750); assay: Inhibition of recombinant tPA using H-D-Ile-Pro-Arg-pNA.2HCl as substrate preincubated for 15 mins prior substrate addition measured for 10 mins by spectrophotometry
Chain of Tissue-type plasminogen activator (P00750 whole entry): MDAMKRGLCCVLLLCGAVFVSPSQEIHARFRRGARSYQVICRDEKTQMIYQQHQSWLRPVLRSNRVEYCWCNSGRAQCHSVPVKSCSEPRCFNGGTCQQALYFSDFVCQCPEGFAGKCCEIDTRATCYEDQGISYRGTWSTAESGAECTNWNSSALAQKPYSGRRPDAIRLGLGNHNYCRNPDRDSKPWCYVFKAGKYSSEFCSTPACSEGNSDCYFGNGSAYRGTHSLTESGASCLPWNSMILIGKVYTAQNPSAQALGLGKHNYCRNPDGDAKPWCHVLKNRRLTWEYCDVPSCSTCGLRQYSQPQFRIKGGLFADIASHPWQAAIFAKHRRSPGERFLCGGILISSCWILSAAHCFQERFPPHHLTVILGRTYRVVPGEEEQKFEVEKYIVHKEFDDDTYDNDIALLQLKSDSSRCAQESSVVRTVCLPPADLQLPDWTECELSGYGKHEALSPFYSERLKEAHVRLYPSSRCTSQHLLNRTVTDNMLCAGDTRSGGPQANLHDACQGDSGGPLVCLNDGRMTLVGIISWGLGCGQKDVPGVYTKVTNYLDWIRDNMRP
Summary of the method: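 Recombinant tPA, about 5 mU, in Tris buffer pH 8.3, with inhibitor at 0–250 µM final from DMSO stocks, preincubated 15 min at 37 °C. […] Initial rate came from 405 nm absorbance (0–0.25 AU, 10 min) at 37 °C, measured in duplicate. IC50 was the inhibitor level reducing activity to 50%.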

[3] = molecular target: T1, Urokinase-type plasminogen activator; assay: Inhibition of human uPA using pyroGlu-Gly-Arg-p-NA.HCl as substrate preincubated for 15 mins prior substrate addition measured for 10 mins by spectrophotometry
Plasminogen = Plasminogen (Homo sapiens, UniProt P00747); assay: Inhibition of human plasma plasmin using pyroGlu-Pro-Arg-p-NA.HCl as substrate preincubated for 15 mins prior substrate addition measured for 10 mins by spectrophotometry
Chain of Plasminogen (P00747 97-580 limits assumed): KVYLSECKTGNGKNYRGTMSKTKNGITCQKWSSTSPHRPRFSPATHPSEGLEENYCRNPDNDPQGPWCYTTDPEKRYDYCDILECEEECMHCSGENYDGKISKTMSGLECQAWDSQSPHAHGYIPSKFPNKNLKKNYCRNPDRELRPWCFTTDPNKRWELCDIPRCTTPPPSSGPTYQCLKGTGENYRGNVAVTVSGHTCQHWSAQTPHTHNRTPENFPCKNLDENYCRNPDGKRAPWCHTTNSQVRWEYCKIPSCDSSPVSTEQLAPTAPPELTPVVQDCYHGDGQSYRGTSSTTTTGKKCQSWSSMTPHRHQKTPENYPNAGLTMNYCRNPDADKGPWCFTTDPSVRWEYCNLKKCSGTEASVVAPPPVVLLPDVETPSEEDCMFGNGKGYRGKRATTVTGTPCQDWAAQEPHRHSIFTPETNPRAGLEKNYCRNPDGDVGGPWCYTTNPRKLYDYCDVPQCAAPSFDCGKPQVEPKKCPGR
Chain of Plasminogen (P00747 581-810 limits assumed): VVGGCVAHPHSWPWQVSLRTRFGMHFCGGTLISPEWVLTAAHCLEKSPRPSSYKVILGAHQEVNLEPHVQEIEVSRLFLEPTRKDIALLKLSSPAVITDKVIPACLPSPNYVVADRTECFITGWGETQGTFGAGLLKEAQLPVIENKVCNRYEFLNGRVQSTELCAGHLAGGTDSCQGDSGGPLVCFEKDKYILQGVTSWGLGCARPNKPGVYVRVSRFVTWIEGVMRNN
Summary of the method: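 Plasmin from human plasma, about 5 mU, in Tris buffer pH 7.4, preincubated 15 min at 37 °C with inhibitor (0–250 µM final, DMSO stocks). […] Initial rate was read at 405 nm (0–0.25 AU within 10 min) at 37 °C. Assays ran in duplicate, and IC50 was the concentration halving activity.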

[4] = molecular target: T1, Urokinase-type plasminogen activator; assay: Non-competitive inhibition of human uPA using pyroGlu-Gly-Arg-p-NA.HCl as substrate preincubated for 15 mins prior substrate addition measured for 10 mins by spectrophotometry

| SMILES | IC50 [3] | also measured |
| --- | --- | --- |
| CCOC(=O)N1CCN(C(=O)[C@H](Cc2cccc(C(=N)N)c2)NS(=O)(=O)c2c(C(C)C)cc(C(C)C)cc2C(C)C)CC1 |  | Ki [2]: 4.9 µM |
| C[C@H](NC(=O)[C@@H](CO)NS(=O)(=O)Cc1ccccc1)C(=O)NCc1ccc(C(=N)N)cc1 |  | Ki (Prothrombin): 0.1 µM; Ki [2]: 7.4 µM |
| COc1ccc2cc(S(=O)(=O)Nc3ccc(-c4cccc(C(F)(F)F)c4)cc3)ccc2c1 | 4.1 µM | IC50 [2]: 13 µM |
| NC(=O)c1ccc2cc(C(=O)Nc3ccccc3)ccc2c1 |  | IC50 [4]: 15 µM |
| COc1cc(NC(=O)c2ccc3cc(C(N)=O)ccc3c2)cc(OC)c1 | 30 µM |  |
| COc1cccc(-c2ccc(NC(=O)c3ccc4ccccc4c3)cc2)c1 | 9.8 µM |  |
| NC(=O)c1ccc2cc(C(=O)Nc3ccc(-c4cccc(C(F)(F)F)c4)cc3)ccc2c1 |  | IC50 (Prothrombin): > 62 µM; IC50 [4]: 2.4 µM; IC50 [2]: 3.4 µM; IC50 (Plasminogen): 6.3 µM |
| COc1ccc(-c2ccc(NC(=O)c3ccc4cc(C(N)=O)ccc4c3)cc2OC)cc1 | 6.4 µM | IC50 [2]: 9.7 µM |
| COc1cccc(-c2ccc(NC(=O)c3ccc4cc(C#N)ccc4c3)cc2)c1 | 20 µM |  |
| COC(=O)c1cccc(-c2ccc(NC(=O)c3ccc4cc(C#N)ccc4c3)cc2)c1 | 9 µM |  |
| COC(=O)c1cccc(-c2ccc(NC(=O)c3ccc4cc(OC)ccc4c3)cc2)c1 | 4 µM | IC50 (Prothrombin): > 62 µM; IC50 [2]: 8.4 µM; IC50 (Plasminogen): 4 µM |
| COc1cccc(-c2ccc(NC(=O)c3ccc4cc(OC)ccc4c3)cc2)c1 | 4 µM | IC50 (Prothrombin): > 62 µM; IC50 [2]: 21 µM; IC50 (Plasminogen): 20 µM |
| COc1ccc2cc(C(=O)Nc3ccc(-c4cccc([N+](=O)[O-])c4)cc3)ccc2c1 | 2.6 µM | IC50 (Prothrombin): > 62 µM; IC50 [2]: 8.6 µM; IC50 (Plasminogen): 31 µM |
| COc1ccc2cc(C(=O)Nc3ccc(-c4cccc(C(F)(F)F)c4)cc3)ccc2c1 |  | IC50 (Prothrombin): > 62 µM; IC50 [4]: 2.1 µM; IC50 [2]: 5.3 µM; IC50 (Plasminogen): 6.5 µM |
| COc1ccc(-c2ccc(NC(=O)c3ccc4cc(OC)ccc4c3)cc2)cc1 | 12 µM |  |
| COc1ccc2cc(C(=O)Nc3ccc(-c4ccc(OC)c(OC)c4)cc3)ccc2c1 | 31 µM |  |

| SMILES | IC50 [3] | also measured |
| --- | --- | --- |
| COc1ccc(-c2ccc(NC(=O)c3ccc4cc(OC)ccc4c3)cc2OC)cc1 | > 31 µM |  |
| COC(=O)c1cccc(-c2ccc(NC(=O)c3ccc4cc(Cl)ccc4c3)cc2)c1 | 7 µM |  |
| COC(=O)c1cccc(-c2ccc(NC(=O)c3ccc4cc(Br)ccc4c3)cc2)c1 | 11 µM |  |
| COc1cccc(-c2ccc(NS(=O)(=O)c3ccc4ccccc4c3)cc2)c1 | 31 µM |  |
| COC(=O)c1cccc(-c2ccc(NS(=O)(=O)c3ccc4cc(OC)ccc4c3)cc2)c1 |  | IC50 (Prothrombin): > 62 µM; IC50 [4]: 2.8 µM; IC50 [2]: 26 µM; IC50 (Plasminogen): > 62 µM |
| COc1ccc2cc(S(=O)(=O)Nc3ccc(-c4cccc(F)c4)cc3)ccc2c1 | > 62 µM |  |
| COc1ccc2cc(S(=O)(=O)Nc3ccc(-c4cccc(Cl)c4)cc3)ccc2c1 | > 62 µM |  |
| COc1cccc(-c2ccc(NS(=O)(=O)c3ccc4cc(OC)ccc4c3)cc2)c1 | 19 µM |  |
| COc1ccc2cc(S(=O)(=O)Nc3ccc(-c4cccc([N+](=O)[O-])c4)cc3)ccc2c1 | 6.9 µM |  |
| COc1ccc2cc(S(=O)(=O)Nc3ccc(-c4cccc(N)c4)cc3)ccc2c1 | 62 µM |  |
| COC(=O)c1ccc(-c2ccc(NS(=O)(=O)c3ccc4cc(OC)ccc4c3)cc2)cc1 | 16 µM |  |
| COc1ccc(-c2ccc(NS(=O)(=O)c3ccc4cc(OC)ccc4c3)cc2)cc1 | 23 µM |  |
| COc1ccc2cc(S(=O)(=O)Nc3ccc(-c4ccc(OC)c(OC)c4)cc3)ccc2c1 | 8 µM |  |
| COc1ccc(-c2ccc(NS(=O)(=O)c3ccc4cc(OC)ccc4c3)cc2OC)cc1 | 8 µM |  |
| [H]/N=C(\N)c1ccc2cc(C(=O)Nc3ccc(CN)cc3)ccc2c1 |  | IC50 (Prothrombin): > 62 µM; IC50 [2]: > 62 µM; IC50 (Plasminogen): > 62 µM |

Further lines, with some results ahead:

| IC50 [3] | SMILES | also measured |
| --- | --- | --- |
| 13 µM | N=C(N)c1ccc2cc(C(=O)Nc3ccccc3)ccc2c1 | IC50 (Prothrombin): 56 µM; Ki [1]: 1.9 µM; IC50 [2]: 125 µM; IC50 (Plasminogen): 22 µM |
| 2.6 µM | COc1cc(NC(=O)c2ccc3cc(C(=N)N)ccc3c2)cc(OC)c1 | IC50 (Prothrombin): > 62 µM; IC50 [2]: > 62 µM; IC50 (Plasminogen): 13 µM |
| 0.2 µM | N=C(N)c1ccc(/C=C2/N=C(c3ccccc3)OC2=O)cc1 | IC50 (Prothrombin): > 100 µM; IC50 [2]: > 100 µM; IC50 (Plasminogen): > 100 µM |
| > 62 µM | N#Cc1ccc2cc(C(=O)Nc3ccccc3)ccc2c1 |  |
| > 62 µM | O=C(Nc1ccccc1)c1ccc2ccccc2c1 |  |
| > 62 µM | O=C(Nc1ccccc1)c1ccc2cc(Br)ccc2c1 |  |
| > 62 µM | Nc1ccc2cc(C(=O)Nc3ccccc3)ccc2c1 |  |
| > 62 µM | COc1ccc2cc(C(=O)Nc3ccccc3)ccc2c1 |  |
| > 62 µM | COC(=O)c1ccc2cc(C(=O)Nc3ccccc3)ccc2c1 |  |
| > 62 µM | O=C(O)c1ccc2cc(C(=O)Nc3ccccc3)ccc2c1 |  |
| 45 µM | NCc1ccc(NC(=O)c2ccc3cc(C(N)=O)ccc3c2)cc1 |  |
| 16 µM | COC(=O)c1cccc(-c2ccc(NC(=O)c3ccc4ccccc4c3)cc2)c1 |  |
| 3.6 µM | COC(=O)c1cccc(-c2ccc(NC(=O)c3ccc4cc(C(N)=O)ccc4c3)cc2)c1 | IC50 (Prothrombin): > 125 µM; IC50 [2]: 11 µM; IC50 (Plasminogen): > 125 µM |
| 2.9 µM | COc1cccc(-c2ccc(NC(=O)c3ccc4cc(C(N)=O)ccc4c3)cc2)c1 | IC50 (Prothrombin): > 62 µM; IC50 [2]: 5.7 µM; IC50 (Plasminogen): 12 µM |
| 8.1 µM | NC(=O)c1ccc2cc(C(=O)Nc3ccc(-c4cccc(Cl)c4)cc3)ccc2c1 |  |
| 14 µM | COC(=O)c1cccc(-c2ccc(NC(=O)c3ccc4cc(C(=O)OC)ccc4c3)cc2)c1 |  |
| > 250 µM | N#Cc1ccc2cc(C(=O)Nc3ccc(-c4cccc(C(=O)O)c4)cc3)ccc2c1 |  |
| 31 µM | COC(=O)c1cccc(-c2ccc(NC(=O)c3ccc4cc(N)ccc4c3)cc2)c1 |  |
| 16 µM | COC(=O)c1cccc(-c2ccc(NS(=O)(=O)c3ccc4ccccc4c3)cc2)c1 |  |
| 9.8 µM | COC(=O)c1ccc(-c2ccc(NS(=O)(=O)c3ccc4ccccc4c3)cc2)cc1 |  |
| 31 µM | COc1ccc2cc(S(=O)(=O)Nc3ccc(-c4ccccc4)cc3)ccc2c1 |  |
| > 62 µM | COc1ccc2cc(S(=O)(=O)Nc3ccc(-c4cccc(C(N)=O)c4)cc3)ccc2c1 |  |
